# Test results published in ChEMBL document CHEMBL1124607, “Studies on antitumor agents. 8. Antitumor activities of O-alkyl derivatives of 2'-deoxy-5-(trifluoromethyl)uridine and 2'-deoxy-5-fluorouridine” (1989).
# Organism: Mus musculus
# Experiment: Antitumor activity against transplanted tumor sarcoma 180 expressed as effective dose.
# Assay type: functional
# Summary of the method: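 Male ICR mice, five weeks old, implanted s.c. in the axilla with 5×10^6 sarcoma 180 cells. Starting 24 h after implant, compounds were given orally once daily for 7 consecutive days as a suspension in 0.5% CMC with 0.1% Tween 80. Seven mice per dose. Tumors were excised and weighed on day 10, and inhibition was taken from treated/control tumor weight.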
row,SMILES,ED50
1,Cc1ccccc1COC[C@H]1O[C@@H](n2cc(C(F)(F)F)c(=O)[nH]c2=O)C[C@@H]1O,> 40 mg/kg/day
2,O=c1[nH]c(=O)n([C@H]2C[C@H](OCc3ccc(Cl)cc3)[C@@H](CO)O2)cc1C(F)(F)F,< 10 mg/kg/day
3,COc1ccc(COC[C@H]2O[C@@H](n3cc(C(F)(F)F)c(=O)[nH]c3=O)C[C@@H]2O)cc1,> 40 mg/kg/day
4,Cc1cccc(CO[C@H]2C[C@H](n3cc(C(F)(F)F)c(=O)[nH]c3=O)O[C@@H]2CO)c1,36 mg/kg/day
5,Cc1cccc(COC[C@H]2O[C@@H](n3cc(C(F)(F)F)c(=O)[nH]c3=O)C[C@@H]2O)c1,28 mg/kg/day
6,Cc1ccccc1CO[C@H]1C[C@H](n2cc(C(F)(F)F)c(=O)[nH]c2=O)O[C@@H]1CO,40 mg/kg/day
7,CCOC[C@H]1O[C@@H](n2cc(C(F)(F)F)c(=O)n(C(=O)c3ccccc3)c2=O)C[C@@H]1O,23 mg/kg/day
8,O=C(c1ccccc1)n1c(=O)c(C(F)(F)F)cn([C@H]2C[C@H](OCc3ccccc3)[C@@H](CO)O2)c1=O,26 mg/kg/day
9,CCO[C@H]1C[C@H](n2cc(C(F)(F)F)c(=O)[nH]c2=O)O[C@@H]1CO,15 mg/kg/day
10,CCO[C@H]1C[C@H](n2cc(C(F)(F)F)c(=O)n(C(=O)c3ccccc3)c2=O)O[C@@H]1CO,37 mg/kg/day
11,O=c1[nH]c(=O)n([C@H]2C[C@H](OCc3ccccc3)[C@@H](COCc3ccccc3)O2)cc1C(F)(F)F,> 40 mg/kg/day
12,CCOC[C@H]1O[C@@H](n2cc(C(F)(F)F)c(=O)[nH]c2=O)C[C@@H]1O,14 mg/kg/day
13,O=c1[nH]c(=O)n([C@H]2C[C@H](O)[C@@H](COCc3ccc(Cl)cc3)O2)cc1C(F)(F)F,14 mg/kg/day
14,O=c1[nH]c(=O)n([C@H]2C[C@H](OCc3ccccc3)[C@@H](CO)O2)cc1C(F)(F)F,13 mg/kg/day
15,CCO[C@H]1C[C@H](n2cc(F)c(=O)[nH]c2=O)O[C@@H]1CO,> 40 mg/kg/day
16,O=c1[nH]c(=O)n([C@H]2C[C@H](OCc3ccccc3)[C@@H](CO)O2)cc1F,12 mg/kg/day
17,CCOC[C@H]1O[C@@H](n2cc(F)c(=O)[nH]c2=O)C[C@@H]1O,39 mg/kg/day
18,O=c1c(C(F)(F)F)cn([C@H]2C[C@H](O)[C@@H](CO)O2)c(=O)n1Cc1ccccc1,> 40 mg/kg/day
19,O=c1[nH]c(=O)n([C@H]2C[C@H](O)[C@@H](COCc3ccccc3)O2)cc1C(F)(F)F,15 mg/kg/day
20,COc1ccc(CO[C@H]2C[C@H](n3cc(C(F)(F)F)c(=O)[nH]c3=O)O[C@@H]2CO)cc1,> 40 mg/kg/day
21,O=c1[nH]c(=O)n([C@H]2C[C@H](O)[C@@H](COCc3ccccc3)O2)cc1F,16 mg/kg/day
22,O=c1nc(OCc2ccccc2)c(C(F)(F)F)cn1[C@H]1C[C@H](O)[C@@H](CO)O1,> 40 mg/kg/day
23,CCOC[C@H]1O[C@@H](n2cc(C(F)(F)F)c(=O)[nH]c2=O)C[C@@H]1OCC,25 mg/kg/day
24,O=C(c1ccccc1)n1c(=O)c(C(F)(F)F)cn([C@H]2C[C@H](O)[C@@H](COCc3ccccc3)O2)c1=O,26 mg/kg/day
25,O=c1[nH]c(=O)n([C@H]2C[C@H](O)[C@@H](CO)O2)cc1F [FLOXURIDINE],84 mg/kg/day
26,O=c1[nH]c(=O)n([C@H]2C[C@H](O)[C@@H](CO)O2)cc1C(F)(F)F [TRIFLURIDINE],63 mg/kg/day
